For 2 molecules, inhibition and bioavailability results are on record in ChEMBL document CHEMBL4251655 (Eur J Med Chem, 2018).

The source made the active and inactive calls. The rule behind the calls is not given here.

The target in data set [1] is T1, Mitogen-activated protein kinase kinase kinase 5 (Homo sapiens) (UniProt Q99683).
T1 sequence (whole entry): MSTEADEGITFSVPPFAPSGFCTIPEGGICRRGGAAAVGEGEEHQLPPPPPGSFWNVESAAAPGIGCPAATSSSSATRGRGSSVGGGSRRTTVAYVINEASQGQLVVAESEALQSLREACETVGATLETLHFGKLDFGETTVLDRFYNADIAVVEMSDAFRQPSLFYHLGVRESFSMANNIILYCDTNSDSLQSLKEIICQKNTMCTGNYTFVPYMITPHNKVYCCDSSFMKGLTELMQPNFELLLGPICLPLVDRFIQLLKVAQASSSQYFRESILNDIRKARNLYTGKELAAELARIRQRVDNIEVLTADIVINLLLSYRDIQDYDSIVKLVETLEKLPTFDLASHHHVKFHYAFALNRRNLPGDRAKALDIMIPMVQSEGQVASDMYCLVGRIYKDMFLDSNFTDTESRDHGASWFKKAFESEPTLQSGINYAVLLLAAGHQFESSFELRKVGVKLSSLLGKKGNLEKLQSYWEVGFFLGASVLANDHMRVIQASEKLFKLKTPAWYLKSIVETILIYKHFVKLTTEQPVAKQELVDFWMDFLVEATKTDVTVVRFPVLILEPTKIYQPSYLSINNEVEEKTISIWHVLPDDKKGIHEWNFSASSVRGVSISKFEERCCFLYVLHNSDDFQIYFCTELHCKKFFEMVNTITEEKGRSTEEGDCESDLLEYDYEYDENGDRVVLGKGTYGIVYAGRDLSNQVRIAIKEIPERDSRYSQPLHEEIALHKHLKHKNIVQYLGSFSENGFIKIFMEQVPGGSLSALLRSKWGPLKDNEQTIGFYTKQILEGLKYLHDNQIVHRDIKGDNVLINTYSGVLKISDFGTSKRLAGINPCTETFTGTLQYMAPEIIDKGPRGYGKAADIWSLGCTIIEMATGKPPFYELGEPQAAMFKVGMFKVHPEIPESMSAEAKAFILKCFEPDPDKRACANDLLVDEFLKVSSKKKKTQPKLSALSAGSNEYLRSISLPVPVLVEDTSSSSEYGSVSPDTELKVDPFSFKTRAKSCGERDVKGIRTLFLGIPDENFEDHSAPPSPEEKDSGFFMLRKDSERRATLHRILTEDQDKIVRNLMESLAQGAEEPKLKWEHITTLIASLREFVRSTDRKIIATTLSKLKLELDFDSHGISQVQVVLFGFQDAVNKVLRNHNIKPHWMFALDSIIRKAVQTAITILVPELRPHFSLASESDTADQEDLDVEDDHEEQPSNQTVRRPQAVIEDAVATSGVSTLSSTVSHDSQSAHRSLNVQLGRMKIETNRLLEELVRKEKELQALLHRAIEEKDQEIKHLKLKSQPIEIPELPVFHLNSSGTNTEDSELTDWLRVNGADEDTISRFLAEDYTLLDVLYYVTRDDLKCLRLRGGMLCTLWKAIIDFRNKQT
Nature of the data set: Inhibition of recombinant full length human ASK1 expressed in HEK293/AP1-Luc cells assessed as reduction in autophosphorylation at Thr-838 residue at 10 uM after 30 mins by Western blot analysis. In kind it is cell-based. An outline of the steps:
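Stable HEK293/AP-1luc pools expressing wild-type or K709R full-length human ASK1 (or parental cells) plated in DMEM with 10% FBS, Geneticin and puromycin. Next day, washed in serum-free medium, then treated with 10 μM compound (final) at 37 °C for 30 min. Cells lysed in M-PER with protease/phosphatase inhibitors; protein by BCA; Western blot for ASK1, phospho-Thr838 ASK1 and α-tubulin.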
(In western blotting, separated proteins are transferred to a membrane and probed.)

The nature of data set [2]: Oral bioavailability in rat at 5 mg/kg administered via gavage. In kind it is ADME, organism-based. The following applies: in vivo. In a few lines: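 Rat, oral dosing as a solution.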

`COc1ccc(S(C)(=O)=O)cc1C(=O)Nc1cccc(-c2nncn2C(C)C)n1`: the inhibition entry in data set [1] was “Active”.
Turning to `COc1ccc(S(N)(=O)=O)cc1C(=O)Nc1cccc(-c2nncn2C(C)C)n1`, the bioavailability (in general, the share of a dose that reaches the circulation, judged against a reference dose that is usually intravenous) in data set [2] was below 1%.
